Results published in ChEMBL document CHEMBL1152684 (Bioorg Med Chem, 2009).
Activity calls are given as the source filed them. The calls are words filed in the database; no cut-off is given here.

Key:
Homo sapiens = species: Homo sapiens; assay: Binding affinity to cysteine-269 residue of human protein phosphatase 2A catalytic subunit at 0.6 uM after 2 hrs by MALDI-TOF MS analysis
Summary of the method: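 Purified PP2A (0.5 unit) incubated with or without ligand at 0.6 in 25 mM Tris-HCl, 137 mM NaCl, pH 7.5, 30 °C, 2 h. Samples boiled in SDS loading buffer with DTT and run on 10% gel. PP2Ac band reduced with DTT, alkylated with acrylamide and trypsin-digested. Peptide masses (MALDI-TOF MS) compared with native PP2Ac to find the adduct-bearing fragment.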

[1] = Inhibition of protein phosphatase 1
[2] = Inhibition of protein phosphatase 2A

- Activity (Homo sapiens): Active
- IC50 [1]: 45 µM
- IC50 [2]: 0.0015 µM
Structure (SMILES): C[C@@](O)(/C=C/[C@H]1CC=CC(=O)O1)[C@@H](C[C@@H](O)\C=C/C=C\C=C\CO)OP(=O)(O)O [FOSTRIECIN]
